IC50 and inhibition data for 20 compounds are collected here from ChEMBL document CHEMBL2016503, “Design and synthesis of 4-O-methylhonokiol analogs as inhibitors of cyclooxygenase-2 (COX-2) and PGF₁ production” (Bioorg Med Chem, 2012).

SMILES strings stand for the structures. A value given as a limit tells only on which side of the number the result lay.

In experiment [1] the test system is RAW264.7. Briefly: Inhibition of LPS-induced NO production in mouse RAW264.7 cells after 24 hrs by Griess assay. The format is functional, cell-based. The following applies: RAW264.7, 24 h. The procedure, abridged:
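RAW264.7 macrophages were grown in DMEM with heat-inactivated 10% FBS, penicillin and streptomycin at 37 °C under 5% CO₂. Cells were stimulated with LPS for 24 h with or without compound. Culture medium was mixed with an equal volume of 0.05% sulfanilamide and 0.05% N-(1-naphthyl)ethylenediamine, and absorbance was read at 540 nm. Nitrite was quantified against a sodium nitrite standard curve.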
For orientation: Nitrite, measured by Griess reagent, commonly stands in for NO production.

The test system of experiment [2] is RAW264.7. Nature of the experiment: Cytotoxicity against mouse RAW264.7 cells assessed as cell viability by propidium iodide staining based FACS-flow cytometry. The procedure, abridged:
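RAW264.7 macrophages were grown in DMEM with heat-inactivated 10% FBS, penicillin and streptomycin at 37 °C under 5% CO₂. Viability was assessed by propidium iodide nuclear staining at 1 µg/ml, followed by flow cytometry. PI-stained cells were counted as dead.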
On the technique in general: Flow cytometry measures light scatter and fluorescence of single cells or particles in a stream.

The target in experiment [3] is T1, Prostaglandin G/H synthase 2 (Homo sapiens) (UniProt P35354).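 Note: recombinant enzyme with arachidonic acid substrate, compound preincubated 10 min before substrate, product read by EIA after 2 min.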
T1 sequence (whole entry): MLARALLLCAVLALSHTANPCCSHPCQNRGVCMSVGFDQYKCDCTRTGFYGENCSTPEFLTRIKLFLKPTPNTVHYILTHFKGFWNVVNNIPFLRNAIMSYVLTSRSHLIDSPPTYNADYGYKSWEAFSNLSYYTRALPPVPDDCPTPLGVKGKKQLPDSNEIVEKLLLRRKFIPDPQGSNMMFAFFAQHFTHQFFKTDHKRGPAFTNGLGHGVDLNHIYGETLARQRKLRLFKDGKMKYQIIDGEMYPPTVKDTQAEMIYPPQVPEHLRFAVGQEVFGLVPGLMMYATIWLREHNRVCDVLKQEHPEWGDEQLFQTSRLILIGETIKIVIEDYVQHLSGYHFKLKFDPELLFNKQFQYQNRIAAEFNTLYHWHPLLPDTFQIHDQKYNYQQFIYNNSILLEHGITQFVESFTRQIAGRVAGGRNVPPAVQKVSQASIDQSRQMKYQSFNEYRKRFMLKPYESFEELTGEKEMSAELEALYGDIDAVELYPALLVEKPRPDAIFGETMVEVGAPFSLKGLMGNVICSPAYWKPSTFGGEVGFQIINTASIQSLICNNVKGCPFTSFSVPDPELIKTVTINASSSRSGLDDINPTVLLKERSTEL
The following applies: at 100 nM.

Take `C=CCc1ccc(OC(C)C)c(-c2ccc(OC)c(CC=C)c2)c1`: the IC50 (as a rule, the concentration needed to halve the response being measured) in the experiment on RAW264.7 [1] is 78 µM; in the experiment on RAW264.7 [2], greater than 100 µM. In experiment [3], the inhibition – broadly, the percentage by which the read-out fell short of the control – turned out to be 23%.

Turning to `CCCc1cc(-c2cc(Br)ccc2O)no1`, the IC50 in the experiment with RAW264.7 [1] and with RAW264.7 [2] was 63 µM in each case. Further, in experiment [3], the inhibition is 35%.

In the case of `C=CCc1ccc(OCC=C(C)C)c(-c2ccc(OC)c(CC=C)c2)c1`, the IC50 in the experiment with RAW264.7 [1] and in the experiment on RAW264.7 [2] was greater than 100 µM in each case. For the same compound, the inhibition in experiment [3] came out at 44%.

With `C=CCNC(=O)Oc1ccc(CC=C)cc1-c1ccc(OC)c(CC=C)c1`, the IC50 in the experiment on RAW264.7 [1] and in the experiment on RAW264.7 [2] was greater than 100 µM each time. Further, the inhibition in experiment [3] was found to be 48%.

Consider `C=CCc1ccc(OC(=O)NCc2ccccc2)c(-c2ccc(OC)c(CC=C)c2)c1`, for which the IC50 in the experiment with RAW264.7 [1] and with RAW264.7 [2] was greater than 100 µM each time. Besides, in experiment [3], the inhibition was 65%.

Take `C=CCc1cc(Cl)c(O)c(-c2ccc(OC)c(CC=C)c2)c1`: the IC50 with RAW264.7 [1] worked out at 40 µM; with RAW264.7 [2], 81 µM.

As for `C=CCc1ccc(O)c(-c2ccc(OC)c(CCCO)c2)c1`, the IC50 in the experiment with RAW264.7 [1] worked out at 41 µM; in the experiment with RAW264.7 [2], 53 µM.

For the compound `C=CCn1cc(-c2cc(CCC)ccc2O)nn1`, the half-maximal inhibitory concentration (IC50) in the experiment on RAW264.7 [1] and in the experiment on RAW264.7 [2] was greater than 50 µM throughout. In experiment [3], the inhibition is 22%.

As to `Cc1ccc(-c2cc(C(F)(F)F)nn2-c2ccc(S(N)(=O)=O)cc2)cc1` [CELECOXIB], the IC50 worked out at 12.1 µM with RAW264.7 [1] and 11.1 µM in the experiment on RAW264.7 [2].

In the case of `CCCc1ccc(O)c(-c2ccc(OC)c(CCC)c2)c1`, the IC50 turned out to be 11 µM with RAW264.7 [1] and 13 µM in the experiment with RAW264.7 [2]. In experiment [3], the inhibition worked out at 46%.

On to `C=CCc1ccc(OC(=O)N(C)Cc2ccccc2)c(-c2ccc(OC)c(CC=C)c2)c1`, for which the IC50 in the experiment with RAW264.7 [1] came to 33 µM; in the experiment on RAW264.7 [2], 44 µM. For the same compound, in experiment [3], the inhibition is 63%.

As to `CCCc1ccc(O)c(-c2cn(CC3CCC3)nn2)c1`, the values for the IC50 with RAW264.7 [1] and in the experiment with RAW264.7 [2] were 33 µM and greater than 50 µM, respectively. The inhibition in experiment [3] amounted to 33%.

Regarding `C=CCc1ccc(O)c(-c2ccc(OC)c(CC=C)c2)c1` [METHYLHONOKIOL], the IC50 with RAW264.7 [1] is 18 µM; in the experiment with RAW264.7 [2], 27 µM. This compound came in with an inhibition in experiment [3] of 57%.

Consider `C=CCc1ccc(O)c(-c2cc(CO)on2)c1`, for which the figures for the IC50 in the experiment with RAW264.7 [1] and in the experiment with RAW264.7 [2] were 36 µM and greater than 50 µM, respectively. In addition, in experiment [3], the inhibition was determined as 38%.

Regarding `C=CCc1ccc(OC(C)=O)c(-c2ccc(OC)c(CC=C)c2)c1`, the IC50 in the experiment with RAW264.7 [1] amounted to 24 µM; with RAW264.7 [2] it was 29 µM. In experiment [3], this compound gave an inhibition of 39%.

Take `C=CCc1ccc(OC)c(-c2ccc(OC)c(CC=C)c2)c1`: the IC50 is 40 µM in the experiment on RAW264.7 [1] and greater than 100 µM in the experiment with RAW264.7 [2]. This compound also registered an inhibition in experiment [3] of 46%.

Turning to `COc1ccc(-c2cc(CC=C(C)C)ccc2O)cc1CC=C(C)C`, the IC50 was found to be 13 µM in the experiment with RAW264.7 [1] and 15 µM in the experiment with RAW264.7 [2]. Besides, the inhibition in experiment [3] turned out to be 41%.

For the compound `COc1ccc(-c2cc(CC3CO3)ccc2O)cc1CC1CO1` (configuration not stated), the half-inhibitory concentration (IC50) is 24 µM in the experiment with RAW264.7 [1] and 64 µM with RAW264.7 [2]. The same compound came in with an inhibition in experiment [3] of 58%.

For the compound `C=CCc1cc(Br)c(O)c(-c2ccc(OC)c(CC=C)c2)c1`, the values for the IC50 in the experiment on RAW264.7 [1] and in the experiment with RAW264.7 [2] were 28 µM and 33 µM, respectively. This compound also returned an inhibition in experiment [3] of 52%.

As for `C=CCc1ccc(O)c(-c2cc(CCC)on2)c1`, the IC50 in the experiment with RAW264.7 [1] amounted to 61 µM; in the experiment with RAW264.7 [2], 81 µM. Moreover, the inhibition in experiment [3] was determined as 39%.
